Reference: PubChem BioAssay AID804 (SRMLSC, 2007)
About 710 (0.51%) of roughly 140,000 compounds were called active. This is one part of a sample in which actives are shown more often than they occur.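 The calls were made as follows: active = inhibition above a set limit, 3 SD over the mean compound inhibition (cut at about 44% in these data); inactive = the rest.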

Test: growth inhibitors of yeast BB579 in restrictive medium, primary screen, yeast lifespan-shortening project, S. cerevisiae (AID 804)
Settings: OD615, 48 h, at 10 µM, stronger effect = higher value
Outline: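 controls = amphotericin B 10 µg/mL, positive | assay system = DeaD yeast strain BB579 | schedule = 48 h compound exposure at 30 °C after 4 h preincubation | detection = OD615 turbidity measurement | medium = restrictive CSMM-D medium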

inhibition, inactive:
Cc1ccc(NC(=O)c2sc3nc(N)c(C#N)cc3c2N)cc1 -23.2%
COc1ccc([C@H]2[C@H](C(C)=O)N3N=Cc4ccccc4C3C23C(=O)OC(C)(C)OC3=O)cc1 (stereo partly specified) -14.6%
O=C(C1CCCO1)N1CCN(C(=S)Nc2cccc(Cl)c2)CC1 (stereo unspecified) -3.25%
O=S(=O)(NCCc1ccncc1)c1ccccc1 -4.48%
CN(Cc1ccccc1)C(=O)COC(=O)c1ccccc1Nc1ccccc1 -8.71%
CC(C)C(=O)Nc1ccc2c3c(cccc13)CC2 -41.5%
CC(C)c1nc2ccc(C(=O)O)cc2[nH]1 -7.86%
Cc1cc2oc(C(=O)Nc3c(C)n(C)n(-c4ccccc4)c3=O)c(C)c2cc1Cl -44%
O=C(Nc1ccc2ccccc2c1)/C(=C/c1cccc(Br)c1)NC(=O)c1ccco1 -32.8%
COCC(=O)Nc1cc(C(=O)OC)cc(C(=O)OC)c1 6.64%
Cc1ccc(CNC(=O)Cn2c(=O)c3sccc3n(Cc3cccc([N+](=O)[O-])c3)c2=O)cc1 -44.2%
COc1ccc(/C=C/C(=O)c2ccc(OC)cc2O)cc1 -54.2%
CC(=O)N1C(C)c2ccccc2C(C)(C)CC12CCCCC2 (stereo unspecified) -16.3%
CN(c1nc2ccccc2n2c(-c3ccco3)nnc12)S(=O)(=O)c1ccccc1 -17.9%
CCCCOc1ccc(C(=O)NCC(=O)OCC(=O)N2CCN(S(=O)(=O)c3ccc(C)cc3C)CC2)cc1 -38.7%
O=C1NC(c2ccccc2)=NC1(Nc1ccccn1)C(F)(F)F (stereo unspecified) -3.11%
CC(=O)c1c(N2CCN(c3ccc(F)cc3)CC2)nc(=S)n(-c2ccccc2)c1C -54.2%

inhibition, active:
Cc1ccc(-c2nn(C(C)(C)C)c3ncnc(N)c23)cc1 81.2%
COC(=O)Cn1c2ccc(C)cc2c2nc(C)sc21 43.6%
O=C(NC(Nc1nc2ccc([N+](=O)[O-])cc2s1)(C(F)(F)F)C(F)(F)F)c1ccccc1 77.5%
OC(CNCC1CCCO1)Cn1c2ccc(Br)cc2c2cc(Br)ccc21 (stereo unspecified) 98.7%
